Reference: ChEMBL document CHEMBL1124600, “Synthesis and biological properties of purine and pyrimidine 5'-deoxy-5'-(dihydroxyphosphinyl)-beta-D-ribofuranosyl analogues of AMP, GMP, IMP, and CMP” (J Med Chem, 1989)
The source made the active and inactive calls. No cut-off for these calls is given here.

Columns and labels:
Enterovirus [1] = experiment: Antiviral activity at <=320 uM determined in a culture of Rhinovirus type 1-A; IA = inactive; format: functional, organism-based
Visna-maedi virus [2] = experiment: Antiviral activity at <=320 uM determined in a culture of Visna virus; IA = inactive; format: functional, organism-based
WIL2 [3] = experiment: Antitumor activity at <=100 uM determined in a 3-5 days culture of WI-L2 (human B-ltmphoblast); NA = no activity was shown; format: functional, cell-based
Method in brief: (§1)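 Wells seeded at (5–10) × 10³ cells with compound at 0.1–100 μM, triplicate wells, 37 °C. L1210 and WI-L2 ran 3 days, CCRF-CEM 4 days, Lovo/L 5 days. MTT was then added for 2 h and formazan dissolved in 2-propanol/0.04 M HCl before absorbance reading. ID50 is the concentration giving 50% of control growth.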

unidentified adenovirus [4] = experiment: Antiviral activity at <=320 uM determined in a culture of Adenovirus type 2; IA = inactive; format: functional, organism-based
[5] = Percent of phosphorylated forms of compound at 4 hr after phosphorylation by nucleoside monophosphate kinase; settings: Bos taurus
Influenza A virus [6] = experiment: Antiviral activity at <=320 uM determined in a culture of Influenza A; IA = inactive; format: functional, organism-based; settings: unidentified influenza virus
Human alphaherpesvirus 2 [7] = experiment: Antiviral activity at <=320 uM determined in a culture of Herpes simplex virus type 2; IA = inactive; format: functional, organism-based
L1210 = experiment: Antitumor activity at <=100 uM determined in a 3-5 days culture of L1210 murine leukemia; NA = no activity was shown; format: functional, cell-based; settings: Mus musculus; method in brief: as §1
LoVo = experiment: Antitumor activity at <=100 uM determined in a 3-5 days culture of LOVO/L (human colon carcinoma); NA = no activity was shown; format: functional, cell-based; method in brief: as §1
CCRF-CEM = experiment: Antitumor activity at <=100 uM determined in a 3-5 days culture of CCRF-CEM(human T cell leukemia); NA = no activity was shown; format: functional, cell-based; method in brief: as §1
unidentified adenovirus [8] = experiment: Antiviral activity at 100 uM determined in a culture of Adenovirus type 2; IA = inactive; format: functional, organism-based
Visna-maedi virus [9] = experiment: Antiviral activity at 1-3 uM determined in a culture of Visna virus; IA = inactive; format: functional, organism-based
Human respirovirus 3 = experiment: Antiviral activity at 10-30 uM determined in a culture of Parainfluenza virus type 3; IA = inactive; format: functional, organism-based
Enterovirus [10] = experiment: Antiviral activity at 100 uM determined in a culture of Rhinovirus type 1-A; IA = inactive; format: functional, organism-based
Influenza A virus [11] = experiment: Antiviral activity at 10-30 uM determined in a culture of Influenza A; IA = inactive; format: functional, organism-based; settings: unidentified influenza virus
Human alphaherpesvirus 2 [12] = experiment: Antiviral activity at 1-3 uM determined in a culture of Herpes simplex virus type 2; IA = inactive; format: functional, organism-based
WIL2 [13] = experiment: Antitumor activity at <=100 uM determined in a 3-5 days culture of WI-L2 […]; NA = no activity was shown; format: functional, cell-based; method in brief: as §1

Row | Structure (SMILES) | Activity (Enterovirus [1]) | Activity (Visna-maedi virus [2]) | Activity (WIL2 [3]) | Activity (unidentified adenovirus [4]) | % nucleotide present [5] | Activity (Influenza A virus [6]) | Activity (Human alphaherpesvirus 2 [7]) | Activity (L1210) | Activity (LoVo) | Activity (CCRF-CEM) | Activity (unidentified adenovirus [8]) | Activity (Visna-maedi virus [9]) | Activity (Human respirovirus 3) | Activity (Enterovirus [10]) | Activity (Influenza A virus [11]) | Activity (Human alphaherpesvirus 2 [12]) | Activity (WIL2 [13])
1 | Nc1ccn(C2O[C@H](CP(=O)(O)O)[C@@H](O)[C@H]2O)c(=O)n1 (stereo partly drawn) | inactive | inactive | inactive | inactive | 87% | inactive | inactive | inactive | inactive | inactive | – | – | – | – | – | – | –
2 | O=c1ccn(C2O[C@H](CP(=O)(O)O)[C@@H](O)[C@H]2O)c(=O)[nH]1 (stereo partly drawn) | inactive | inactive | inactive | inactive | – | inactive | inactive | inactive | inactive | inactive | – | – | – | – | – | – | –
3 | NC(=O)c1ncn([C@@H]2O[C@H](CO)[C@@H](O)[C@H]2O)n1 | – | – | – | – | – | – | – | – | – | – | inactive | inactive | inactive | inactive | inactive | inactive | –
4 | Nc1nc(O)c2ncn(C3O[C@H](CP(=O)(O)O)[C@@H](O)[C@H]3O)c2n1 (stereo partly drawn) | inactive | inactive | inactive | inactive | – | inactive | inactive | inactive | inactive | inactive | – | – | – | – | – | – | –
5 | O=P(O)(O)C[C@H]1OC(n2cnc3c(O)ncnc32)[C@H](O)[C@@H]1O (stereo partly drawn) | inactive | inactive | – | inactive | – | inactive | inactive | inactive | inactive | inactive | – | – | – | – | – | – | inactive
